# High-throughput results from PubChem BioAssay.
# GSK3 alpha inh – human GSK-3 alpha kinase inhibition. 320,000 tested, 0.1% active. inhibition, % at 10 µM. ADP-Glo luminescence, 60 min;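 active = more than half of replicates show inhibition above 20%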;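 also: GST-tagged GSK-3 alpha with peptide substrate and 25 µM ATP; 0% = DMSO neutral wells and 100% = GW8510 positive control wells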
# INS-1E GSIS act – primary screen for activators of insulin secretion dependent on glucose, INS-1E cells, GLuc reporter luminescence; INS-1E GLuc reporter insulin secretion, 2-3 h; activation, % at 16.6 µM; 370,000 tested, 0.61% active;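 active = lowest replicate activation of at least 40%, so every replicate reaches that level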;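 also: 0% = median of neutral control wells and 100% = median of IBMX positive control wells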
# STK33 kinase inh – inhibitors of human STK33 kinase; inhibition, % at 10 µM; purified STK33, MBP phosphorylation, ADP-Glo luminescence; AID 2661; 320,000 tested, 0.073% active; Q9BYT3;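 active = inhibition at or above 25%, using the most active replicate where run in duplicate; inactive = inhibition below 25%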
# Target sequence (Q9BYT3 whole entry, looked up): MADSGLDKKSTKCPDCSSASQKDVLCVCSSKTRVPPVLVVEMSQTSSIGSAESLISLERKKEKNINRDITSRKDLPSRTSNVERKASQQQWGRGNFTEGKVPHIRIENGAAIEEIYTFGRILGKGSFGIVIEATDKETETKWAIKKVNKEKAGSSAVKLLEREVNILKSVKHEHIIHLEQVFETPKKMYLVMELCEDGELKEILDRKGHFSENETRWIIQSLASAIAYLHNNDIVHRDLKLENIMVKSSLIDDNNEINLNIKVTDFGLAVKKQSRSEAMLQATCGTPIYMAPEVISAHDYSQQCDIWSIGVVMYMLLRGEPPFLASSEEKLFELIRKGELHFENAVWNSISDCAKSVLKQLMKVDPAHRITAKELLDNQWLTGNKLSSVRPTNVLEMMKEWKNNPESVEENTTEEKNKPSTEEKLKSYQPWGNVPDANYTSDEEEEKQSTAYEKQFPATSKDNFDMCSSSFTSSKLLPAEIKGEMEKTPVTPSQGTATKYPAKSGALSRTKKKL
# HIV Env fusion – HIV envelope-mediated fusion inhibition. HeLa-JRFL Env/CEM21 cell fusion, luciferase. inhibition, % at 12.3 µM. 360,000 tested, 1.1% active. AID 651610;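 active = mean replicate inhibition score of at least 50 and every replicate individually at or above 50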;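 also: 0% = plate neutral controls and 100% = maraviroc near 300 nM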
# GSK3B inh – blocks human GSK3beta kinase activity; 300,000 tested, 0.038% active; GST-GSK3beta kinase, ADP-Glo luminescence, 60 min; stronger effect = lower value; activity score (negative = inhibition), % at 10 µM;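 active = more than half of replicate wells score below -50%, meaning over 50% inhibition versus plate controls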;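 also: 0% = median DMSO wells and -100% = median GW8510 positive control wells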
#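 Assay system: GST-fused GSK3beta enzyme, cell-free / Medium: Tris pH 7.5 buffer with MgCl2, DTT, BSA, heparin / Also added: peptide substrate plus 25 µM ATP (final) / Compound: 10 µM single point / Timing: kinase reaction with compound 60 min at room temperature / Detection: ADP-Glo luminescence / Benchmarks: DMSO neutral wells and GW8510 at 20 µM as positive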
# CDK5 p35 inh – blocks human CDK5/p35 kinase activity; 330,000 tested, 0.01% active; Q00535+Q15078; Recombinant CDK5/p35, ADP-Glo luminescence, 60 min; inhibition, % at 10 µM; AID 488839;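 active = highest replicate inhibition of at least 50% and at least 75% of replicates reaching 50%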;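 also: plate controls were DMSO neutral control for no effect and GW8510 at 10 µM for full effect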
# The depositor's hits bear a star; . = no result shown; [ ] = remark or other dose. Most compounds without a hit are left out; they make up all but 1.4% or so of the library.
SMILES,GSK3 alpha inh,INS-1E GSIS act,STK33 kinase inh,HIV Env fusion,GSK3B inh,CDK5 p35 inh
CNc1nc2c(c(=O)n(C)c(=O)n2C)n1CCCc1ccccc1,1,-5,0,8,0,0
COc1ccc(NC(=O)Nc2ccc3c(c2)CC(=O)N([C@@H](C)CO)C[C@@H](C)[C@H](CN(C)Cc2ccc(Oc4ccccc4)cc2)O3)cc1,.,-5,.,19[16.7 µM],.,.
Cc1noc(C)c1NC(=O)N(C)C[C@H]1Oc2ccc(NC(=O)CCN3CCOCC3)cc2C(=O)N([C@H](C)CO)C[C@H]1C,.,16,.,-12[16.7 µM],.,.
Cc1cc(OCCOCCNCc2ccccc2)ccc1C(C)C,-2,-28,-4,93*,-6,0
C[n+]1cc2c3c(ccc2c2ccc4cc5c(cc4c21)OCO5)OCO3,.,.,.,110*,.,.
COc1ccc(C(=O)Nc2ccc(NC(=O)c3cccs3)cc2)cc1[N+](=O)[O-],0,-11,0,-7,1,1
CC(C)(C)[C@H](N)C(=O)N[C@H]1CCC2C3CC=C4C[C@@H](O)CC[C@]4(C)C3CC[C@@]21C (some centres not stated),-5,202*,0,-42,.,-3
COc1ccc(C#Cc2cnc3c(c2)C(=O)N([C@H](C)CO)C[C@H](C)[C@H](CN(C)S(=O)(=O)c2ccc(C#N)cc2)O3)cc1OC,.,-11,.,.,.,.
Cc1ccc(S(=O)(=O)N[C@@H]2C=C[C@@H](CC(=O)N3CCC(Cc4ccccc4)CC3)O[C@@H]2CO)cc1,.,-18,.,56*[16.7 µM],.,.
O=C(O)C[C@@H]1CC[C@@H](NC(=O)Nc2ccccc2)[C@H](CO)O1,.,-9,.,-19[16.7 µM],.,.
COc1ccc(C(=O)Nc2ccc(S(=O)(=O)N3CCc4ccccc43)cc2)cc1,2,.,0,62*,-1,-1
CC1(Cc2ccccc2C#N)C(=O)Nc2ccc(-c3ccccc3)cc21 (configuration not stated),.,-16,.,.,.,.
C[C@H](CO)N1C[C@H](C)[C@H](CN(C)C(=O)Cc2ccccc2)OCCCC[C@H](C)Oc2ccc(NC(=O)NC3CCCCC3)cc2C1=O,.,-9,.,-27[16.7 µM],.,.
N#CC1=C(N)OC2=C(C(=O)CC(c3ccccc3)C2)C1c1cccnc1 (configuration not stated),0,47*,-1,.,2,0
COC(=O)c1ccc2c(c1)NC(=O)CS2,0,9,-1,-8,4,0
Cc1noc(C)c1NC(=O)N(C)C[C@@H]1Oc2ccc(NC(=O)Nc3ccc(F)cc3)cc2CC(=O)N([C@H](C)CO)C[C@H]1C,.,9,.,-10[16.7 µM],.,.
CCOc1ccccc1CNC(c1ccccc1)c1ccccc1,0,88*,-1,43,2,0
COc1ccc(-c2nnc(SCC#N)o2)cc1,0,.,1,-39,1,2
Cc1ccc(-c2onc3ccc(C(=O)/C=C/N(C)C)cc23)cc1,-1,-4,14,12,2,1
C[C@H](CO)N1C[C@H](C)[C@H](CN(C)C(=O)Nc2ccc3c(c2)OCO3)OCCCC[C@H](C)Oc2ccc(NC(=O)c3ccccc3)cc2C1=O,.,-10,.,-8[16.7 µM],.,.
C[C@H](CO)N1C[C@H](C)[C@H](CN(C)Cc2ccc(C(F)(F)F)cc2)OCCCC[C@H](C)Oc2ccc(NC(=O)NC3CCCCC3)cc2C1=O,.,-21,.,72*[16.7 µM],.,.
CCCNC(=O)N(C)C[C@@H]1Oc2ncc(-c3cccc(C#N)c3)cc2C(=O)N([C@H](C)CO)C[C@@H]1C,.,0,.,-10[16.7 µM],.,.
CC(=O)N(C)C[C@H]1Oc2ncc(-c3cccc(C#N)c3)cc2C(=O)N([C@@H](C)CO)C[C@@H]1C,.,28,.,5[16.7 µM],.,.
O=C(CN1CCCC1)Nc1c(C(=O)C2CC2)oc2ccccc12,-3,18,-2,-3,-1,-1
Cc1noc(C)c1S(=O)(=O)N(C)C[C@H]1OCCCC[C@H](C)Oc2ccc(NC(=O)Nc3ccc(C(F)(F)F)cc3)cc2C(=O)N([C@@H](C)CO)C[C@@H]1C,.,7,.,66*[16.7 µM],.,.
SMILES,GSK3 alpha inh,INS-1E GSIS act,STK33 kinase inh,HIV Env fusion,GSK3B inh,CDK5 p35 inh
O=c1c2ccccc2nnn1Cc1ccccc1,-4,45*,0,-2,4,2
Cc1ccc(-c2csc3ncnc(SCC(=O)O)c23)cc1,0,14,6,-2,4,0
CCCOc1ccc(C2C(=O)N(C3CCCCCC3)CC(=O)N2Cc2ccco2)cc1OC (configuration not stated),-2,.,-1,58*,0,0
O=C(O)c1ccc2c(c1)S(=O)(=O)c1ccccc1C2=O,27,.,5,.,-12,0
COCCn1c(=NC(=O)c2cc(Cl)sc2Cl)sc2cc(S(N)(=O)=O)ccc21,-3,170*,1,6,1,1
COc1cccc(CNCCc2c[nH]c3ccccc23)c1OCc1ccccc1,3,-27,1,.,-6,-1
CO[C@@H]1CN(C)C(=O)c2ccc(NC(=O)c3cccc(F)c3)cc2OC[C@H](C)N(CC2CC2)C[C@H]1C,.,-11,.,5[16.7 µM],.,.
C[C@H]1CCCCO[C@H](CN(C)S(=O)(=O)c2cccs2)[C@@H](C)CN([C@@H](C)CO)C(=O)c2cc(NS(=O)(=O)c3cn(C)cn3)ccc2O1,.,11,.,-7[16.7 µM],.,.
COc1cccc(Nc2nc(-c3sc(NC(=O)c4ccco4)nc3C)cs2)c1,.,-6,0,66*,-4,1
CO[C@@H]1CN(C)C(=O)c2ccc(NC(=O)Nc3cccc(F)c3)cc2OC[C@@H](C)N(C(C)=O)C[C@@H]1C,.,-9,.,-1[16.7 µM],.,.
Cc1ccc(C(=O)n2nc(-c3cccnc3)nc2N)cc1,-7,72*,-1,9,2,-1
Nc1ccc(N=Nc2ccccc2O)c(N)c1,2,1,33*,-91,1,.
CC(C)(C)n1nnnc1C(c1cccnc1)N(Cc1ccccc1)Cc1cccs1 (configuration not stated),8,.,-1,57*,-1,-2
COc1ccccc1N1CCN(C(=S)Nc2ccc(S(=O)(=O)N3CCOCC3)cc2)CC1,-2,-34,-2,36,-3,0
C[C@@H]1CN([C@H](C)CO)C(=O)c2cc(NC(=O)C3CC3)ccc2O[C@@H]1CN(C)S(=O)(=O)c1cn(C)cn1,.,8,.,.,.,.
COc1cccc(NC(=O)C2(C)CCN2C(C)C)c1OC (configuration not stated),.,8,.,-6,.,.
COc1ccc(/C=C2\SC(=S)N(CCC(=O)Nc3ccc(C(=O)O)cc3)C2=O)cc1,-1,-7,0,-10,-2,0
